Data on eight molecules can be found in ChEMBL document CHEMBL3124871, “Synthesis and pharmacological characterization of 1-benzyl-4-aminoindole-based thyroid hormone receptor β agonists” (Bioorg Med Chem, 2014).

SMILES strings stand for the structures.

The species entered for data set [1] is Homo sapiens. In words: Reduction in LDL-cholesterol in healthy human at 100 ug qd for 1 week. Details: scale not given: the % may be the effect or the level left. Format: functional.
In data set [2] the target is T1, Thyroid hormone receptor alpha (Homo sapiens, UniProt P10827).
T1 sequence (P10827 whole entry): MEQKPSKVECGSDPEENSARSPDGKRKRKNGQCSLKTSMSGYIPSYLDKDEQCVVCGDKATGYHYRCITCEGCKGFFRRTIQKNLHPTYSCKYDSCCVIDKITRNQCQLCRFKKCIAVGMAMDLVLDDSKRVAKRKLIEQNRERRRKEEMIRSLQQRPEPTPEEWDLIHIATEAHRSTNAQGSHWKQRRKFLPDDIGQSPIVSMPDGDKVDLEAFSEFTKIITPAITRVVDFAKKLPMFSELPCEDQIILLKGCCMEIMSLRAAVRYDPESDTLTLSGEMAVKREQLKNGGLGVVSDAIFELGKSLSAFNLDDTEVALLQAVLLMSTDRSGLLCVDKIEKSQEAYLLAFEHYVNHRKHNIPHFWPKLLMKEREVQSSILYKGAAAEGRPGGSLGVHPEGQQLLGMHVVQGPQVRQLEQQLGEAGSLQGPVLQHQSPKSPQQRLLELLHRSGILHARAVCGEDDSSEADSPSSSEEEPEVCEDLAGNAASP
Description: Agonist activity at human recombinant TRalpha1 transfected in CV-1 cells after 8 to 10 hrs by alkaline phosphatase reporter gene assay. The class given is cell-based. On the technique in general: Reporter assays use an easily measured gene product as a stand-in for the process of interest.

The subject of data set [3] is CV-1. Description: Selectivity ratio of EC50 for human recombinant transfected in CV-1 cells to EC50 for human recombinant TRbeta1 transfected in CV-1 cells. Format: cell-based. A digest of the protocol: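 CV-1 monkey kidney cells grown in DMEM with 10% FBS for 24 h at 37 °C and 5% CO2. Transfected (FuGENE) with hTRα1 or hTRβ1 plus a SEAP reporter for 24 h, then exposed to T3 or test compound for 8-10 h. SEAP was read as A405 of p-nitrophenol (pH 9.8, 30 min, RT). EC50 was set against T3 max = 100%; mean of four experiments; α/β ratio of EC50s.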

The target in data set [4] is T2, Thyroid hormone receptor beta (Homo sapiens, UniProt P10828).
T2 sequence (P10828 whole entry): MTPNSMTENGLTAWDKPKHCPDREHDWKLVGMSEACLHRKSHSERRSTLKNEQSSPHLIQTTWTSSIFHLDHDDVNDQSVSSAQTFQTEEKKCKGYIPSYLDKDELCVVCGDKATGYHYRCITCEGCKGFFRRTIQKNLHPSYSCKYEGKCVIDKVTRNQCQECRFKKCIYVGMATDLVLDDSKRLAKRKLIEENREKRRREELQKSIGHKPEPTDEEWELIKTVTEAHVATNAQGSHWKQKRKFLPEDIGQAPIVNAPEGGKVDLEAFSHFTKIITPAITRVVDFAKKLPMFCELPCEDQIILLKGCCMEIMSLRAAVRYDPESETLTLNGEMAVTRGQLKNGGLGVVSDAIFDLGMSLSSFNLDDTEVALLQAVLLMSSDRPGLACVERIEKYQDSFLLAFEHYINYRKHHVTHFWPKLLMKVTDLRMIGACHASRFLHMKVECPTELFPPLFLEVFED
In words: Agonist activity at human recombinant TRbeta1 transfected in CV-1 cells after 8 to 10 hrs by alkaline phosphatase reporter gene assay. Format: cell-based.

The target of data set [5] is T2, Thyroid hormone receptor beta. In words: Agonist activity at human recombinant TRbeta1 transfected in human HepG2 cells after 8 to 10 hrs by alkaline phosphatase reporter gene assay. Format: cell-based.
The test system of data set [6] is HepG2. In words: Selectivity ratio of EC50 for human recombinant transfected in human HepG2 cells to EC50 for human recombinant TRbeta1 transfected in human HepG2. Format: cell-based.
Data set [7] concerns Rattus norvegicus. In words: Toxicity in cholesterol-fed Sprague-Dawley rat assessed as TSH level at 50 ug/kg/day, po qd for 1 week measured 3 to 6 hrs post last dose (reference value: 62 +/- 7 ng/dl). The class given is organism-based. Particulars: in vivo, 0.05 mg/kg.
Data set [8] deals with Rattus norvegicus. In words: Reduction in plasma triglyceride level in cholesterol-fed Sprague-Dawley rat at 50 ug/kg/day, po qd for 1 week measured 3 to 6 hrs post last dose (reference value: 62 +/- 25 mg/dl). Format: functional.
The test system of data set [9] is Rattus norvegicus. In words: Reduction in plasma LDL-cholesterol in cholesterol-fed Sprague-Dawley rat at 50 ug/kg/day, po qd for 1 week measured 3 to 6 hrs post last dose (reference value: 51 +/- 15 mg/dl). The class given is functional.
In data set [10] the test system is Rattus norvegicus. Description: Toxicity in cholesterol-fed Sprague-Dawley rat assessed as total T4 level at 50 ug/kg/day, po qd for 1 week measured 3 to 6 hrs post last dose (reference value: 3.8 +/- 0.9 ug/dl). Format: organism-based. The note with it: in vivo, 0.05 mg/kg.
Data set [11] relates to Rattus norvegicus. Description: Reduction in plasma HDL-cholesterol in cholesterol-fed Sprague-Dawley rat at 50 ug/kg/day, po qd for 1 week measured 3 to 6 hrs post last dose (reference value: 22 +/- 6 mg/dl). Format: functional.
Data set [12] has as its system Rattus norvegicus. Description: Toxicity in cholesterol-fed Sprague-Dawley rat assessed as heart rate at 50 ug/kg/day, po qd for 1 week measured 3 to 6 hrs post last dose (reference value: 383.0 +/- 26.7 bpm). Format: organism-based. The note with it: in vivo, 0.05 mg/kg.
For data set [13], the system named is Rattus norvegicus. In words: Reduction in plasma total cholesterol in cholesterol-fed Sprague-Dawley rat at 50 ug/kg/day, po qd for 1 week measured 3 to 6 hrs post last dose (reference value: 190 +/- 49 mg/dl). The class given is functional.
Data set [14] relates to Rattus norvegicus. In words: Reduction in plasma free cholesterol in cholesterol-fed Sprague-Dawley rat at 50 ug/kg/day, po qd for 1 week measured 3 to 6 hrs post last dose (reference value: 36 +/- 9 mg/dl). The class given is functional.
Data set [15] deals with Rattus norvegicus. Description: Toxicity in cholesterol-fed Sprague-Dawley rat assessed as TSH level at 50 ug/kg/day, po qd for 1 week measured 3 to 6 hrs post last dose (reference value: 3.0 +/- 1.0 uIU/ml). Particulars: in vivo, 0.05 mg/kg. The class given is organism-based.
In data set [16] the test system is Rattus norvegicus. In words: Toxicity in cholesterol-fed Sprague-Dawley rat assessed as heart weight at 50 ug/kg/day, po qd for 1 week measured 3 to 6 hrs post last dose (reference value: 1.14 +/- 0.12 g). Particulars: in vivo, 0.05 mg/kg. Format: organism-based.
Data set [17] concerns the target T1, Thyroid hormone receptor alpha. Description: Displacement of [125I]-Triiodothyronine from human recombinant TRalpha1 ligand binding domain after 2 to 3 hrs by beta counting. A general note: In a radioligand displacement assay an active substance lowers the binding of a labelled ligand.
The target of data set [18] is T2, Thyroid hormone receptor beta. In words: Displacement of [125I]-Triiodothyronine from human recombinant TRbeta1 ligand binding domain after 2 to 3 hrs by beta counting.
Data set [19] is filed under the species Homo sapiens. Description: Reduction in triglyceride level in coronary heart disease patient with hyperlipidemia relative to placebo-control. The class given is functional. Also noted: scale not given: the % may be the effect or the level left.
For data set [20], the species on record is Homo sapiens. In words: Reduction in cholesterol level in coronary heart disease patient with hyperlipidemia relative to placebo-control. Format: functional. Details: scale not given: the % may be the effect or the level left.
The test system of data set [21] is Rattus norvegicus. In words: Toxicity in cholesterol-fed Sprague-Dawley rat assessed as heart rate at 150 mg/kg/day, po qd for 1 week measured 3 to 6 hrs post last dose (reference value: 383.0 +/- 26.7 bpm). Format: organism-based. Details: route oral. The note with it: in vivo.
Data set [22] deals with Rattus norvegicus. Description: Toxicity in cholesterol-fed Sprague-Dawley rat assessed as total T4 level at 30 mg/kg/day, po qd for 1 week measured 3 to 6 hrs post last dose (reference value: 3.8 +/- 0.9 ug/dl). The class given is organism-based. Also noted: route oral. The note with it: in vivo.
In data set [23] the test system is Rattus norvegicus. Description: Toxicity in cholesterol-fed Sprague-Dawley rat assessed as heart rate at 30 mg/kg/day, po qd for 1 week measured 3 to 6 hrs post last dose (reference value: 383.0 +/- 26.7 bpm). Details: route oral. Format: organism-based. The note with it: in vivo.
The subject of data set [24] is Rattus norvegicus. In words: Reduction in plasma total cholesterol in cholesterol-fed Sprague-Dawley rat at 30 mg/kg/day, po qd for 1 week measured 3 to 6 hrs post last dose (reference value: 190 +/- 49 mg/dl). Format: functional.
For data set [25], the system named is Rattus norvegicus. In words: Reduction in plasma LDL-cholesterol in cholesterol-fed Sprague-Dawley rat at 30 mg/kg/day, po qd for 1 week measured 3 to 6 hrs post last dose (reference value: 51 +/- 15 mg/dl). Format: functional.
Data set [26] concerns Rattus norvegicus. In words: Reduction in plasma triglyceride level in cholesterol-fed Sprague-Dawley rat at 30 mg/kg/day, po qd for 1 week measured 3 to 6 hrs post last dose (reference value: 62 +/- 25 mg/dl). Format: functional.
In data set [27] the test system is Rattus norvegicus. Description: Reduction in plasma free cholesterol in cholesterol-fed Sprague-Dawley rat at 30 mg/kg/day, po qd for 1 week measured 3 to 6 hrs post last dose (reference value: 36 +/- 9 mg/dl). Format: functional.
In data set [28] the test system is Rattus norvegicus. In words: Toxicity in cholesterol-fed Sprague-Dawley rat assessed as TSH level at 30 mg/kg/day, po qd for 1 week measured 3 to 6 hrs post last dose (reference value: 3.0 +/- 1.0 uIU/ml). Also noted: route oral. Particulars: in vivo. The class given is organism-based.
Data set [29] deals with Rattus norvegicus. Description: Toxicity in cholesterol-fed Sprague-Dawley rat assessed as TSH level at 150 mg/kg/day, po qd for 1 week measured 3 to 6 hrs post last dose (reference value: 3.0 +/- 1.0 uIU/ml). The note with it: in vivo. The class given is organism-based. Also noted: route oral.
The test system of data set [30] is Rattus norvegicus. Description: Toxicity in cholesterol-fed Sprague-Dawley rat assessed as heart weight at 30 mg/kg/day, po qd for 1 week measured 3 to 6 hrs post last dose (reference value: 1.14 +/- 0.12 g). Format: organism-based. Details: route oral. The note with it: in vivo.
The subject of data set [31] is Rattus norvegicus. Description: Toxicity in cholesterol-fed Sprague-Dawley rat assessed as total T4 level at 150 mg/kg/day, po qd for 1 week measured 3 to 6 hrs post last dose (reference value: 3.8 +/- 0.9 ug/dl). Format: organism-based. Also noted: route oral. Particulars: in vivo.
In data set [32] the test system is Rattus norvegicus. In words: Reduction in plasma HDL-cholesterol in cholesterol-fed Sprague-Dawley rat at 30 mg/kg/day, po qd for 1 week measured 3 to 6 hrs post last dose (reference value: 22 +/- 6 mg/dl). The class given is functional.
Data set [33] has as its system Rattus norvegicus. In words: Toxicity in cholesterol-fed Sprague-Dawley rat assessed as heart weight at 150 mg/kg/day, po qd for 1 week measured 3 to 6 hrs post last dose (reference value: 1.14 +/- 0.12 g). The class given is organism-based. Also noted: route oral. Particulars: in vivo.

For `CC(C)c1cc(Oc2c(Br)cc(NC(=O)CC(=O)O)cc2Br)ccc1O` [EPROTIROME], in [1], the Activity is 40%.

The term EC50 denotes the concentration at which the effect is half-maximal. With `Cc1c(CC(=O)O)c2ccccc2n1Cc1ccc(O)c(C(C)C)c1`, the EC50 in data set [2] was 450 nM; in [4] it was 150 nM. For the same molecule, the Ratio EC50 in data set [3] amounted to 3.

In the case of `CC(C)c1cc(Cn2ccc3c(NC(=O)C(=O)O)cccc32)ccc1O`, the 50% effective concentration (EC50) in data set [5] turned out to be 550 nM; in data set [4] it was 1900 nM. Also, the values for the Ratio EC50 in data set [6] and in [3] were 2.2 and 2.7, respectively.

For `N[C@@H](Cc1cc(I)c(Oc2ccc(O)c(I)c2)c(I)c1)C(=O)O` [LIOTHYRONINE], the Activity was 31 ng/dL in [7]; 61 mg/dL in data set [8]; 28 mg/dL in data set [9]; 0.9 µg/dL in data set [10]; 22 mg/dL in data set [11]; 430 bpm in data set [12]. Besides, the Activity turned out to be 123 mg/dL in data set [13], 22 mg/dL in data set [14], 0.1 uIU/ml in data set [15] and 1.25 g in data set [16].

One may read the IC50 as the midpoint of a concentration-inhibition curve. Consider `Cc1ccc(NC(=O)C(=O)O)c2ccn(Cc3ccc(O)c(C(C)C)c3)c12`, for which the EC50 in data set [5] came to 190 nM; in data set [4] it was 500 nM. Moreover, the IC50 in data set [17] was 190 nM; in [18], 54 nM. The figures for the Ratio EC50 in data set [6] and in data set [3] were 2.5 and 1.5, respectively.

Take `N[C@H](Cc1cc(I)c(Oc2cc(I)c(O)c(I)c2)c(I)c1)C(=O)[O-].O.[Na+]` [DEXTROTHYROXINE SODIUM]: the Activity in data set [19] stood at 15%; in data set [20] it was 12%.

Take `Cc1c(CC(=O)NCC(=O)O)c2ccccc2n1Cc1ccc(O)c(C(C)C)c1`: the IC50 amounted to 8200 nM in data set [17] and 430 nM in data set [18].

Take `Cc1cc2c(NC(=O)CC(=O)O)cccc2n1Cc1ccc(O)c(C(C)C)c1`: the Activity in data set [21] was 415.8 bpm; in [22] it was 2.8 µg/dL; in [23] it was 403.2 bpm; in data set [24], 111 mg/dL; in [25] it was 25 mg/dL; in data set [26] it was 44 mg/dL. Besides, the Activity in data set [27] was 19 mg/dL; in data set [28] it was 3.1 uIU/ml; in data set [29], 0.9 uIU/ml; in data set [30], 1.13 g; in data set [31] it was 1.7 µg/dL; in [32] it was 23 mg/dL. For the same molecule, the Activity in data set [33] is 1.24 g. In addition, the EC50 is 220 nM in [5] and 1700 nM in [4]. Further, the values for the IC50 in data set [17] and in [18] were 5200 nM and 230 nM, respectively. Moreover, the Ratio EC50 worked out at 16 in [6] and 4.5 in [3].
